In the library only some 4.3% were active in any assay of this set; here they are far more common.
MC4R antag cAMP: antagonists of human melanocortin 4 receptor (MC4R); P32245; MC4R-expressing cells, MTII-stimulated cAMP, LANCE TR-FRET; inhibition, % at 6.5 µM; 0.48% of 360,000 active; AID 540295;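 active means inhibition above its plate's cutoff, the mean of tested wells on that plate plus 3 SD, cut at about 29% in these data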;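 further: 0% = Melanotan II alone and 100% = Melanotan II plus saturating MCL0020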
Target sequence (P32245 whole entry, looked up): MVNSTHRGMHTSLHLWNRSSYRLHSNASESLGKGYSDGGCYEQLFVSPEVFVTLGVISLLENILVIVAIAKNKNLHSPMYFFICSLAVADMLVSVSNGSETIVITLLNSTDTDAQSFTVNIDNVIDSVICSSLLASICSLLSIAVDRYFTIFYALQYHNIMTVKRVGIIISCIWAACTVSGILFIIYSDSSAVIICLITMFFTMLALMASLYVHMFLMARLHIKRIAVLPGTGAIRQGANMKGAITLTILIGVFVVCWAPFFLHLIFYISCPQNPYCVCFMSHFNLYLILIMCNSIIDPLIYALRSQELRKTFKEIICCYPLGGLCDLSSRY
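material = U2OS cells stably expressing human melanocortin 4 receptor (MC4R) | also added = Melanotan II challenge | dosing = single nominal compound dose of 6.5 µM | detection = TR-FRET with Eu-cAMP and labeled anti-cAMP, 671 nm | replication = singlicate | timing = compound 30 min, challenge 1 h, detection 1 h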
HTR2A ag: agonists of mouse serotonin 5-HT2A receptor (HTR2A); CHO-K1 mHTR2A beta-arrestin complementation, luminescence; percent of 30 µM serotonin response; activation, % at 7.6 µM; P35363; 0.66% of 360,000 active; AID 624169;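 active means activation above a run cutoff, the mean activation of all tested compounds plus 3 SD, cut at about 14% in these data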;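 further: 0% = plate median of compound wells and 100% = 30 µM serotonin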
Beta2AR agonist: activates human beta-2 adrenergic receptor causing internalization; P07550; Am2.2-beta2AR cells, FAP receptor internalization, flow cytometry; response, % (no concentration beside the values); 0.43% of 340,000 active; AID 504454;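 active means response above a set limit, near 3 SD of response in nonfluorescent compounds, cut at about 42% in these data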
MC4R ag barr: human MC4R agonism via beta-arrestin; activation, % at 8.9 µM; U2OS MC4R beta-arrestin complementation, luminescence; percent of melanotan II response, DMSO zero; 0.98% of 360,000 active; P32245;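 active means activation above a per-plate cutoff, the mean activation of sample wells on that plate plus 3 SD, cut at about 8% in these data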
TAAR1 agonist: agonists of human TAAR1; Q96RJ0; CHO RD-HGA16 TAAR1, Fluo-8 calcium fluorescence; vehicle wells 0%, saturating PEA agonist 100%; activation, % at 3 µM; 0.99% of 360,000 active;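 active means activation above the mean activation of all test compounds in the run plus 3 SD, cut at about 38% in these data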
Target sequence (Q96RJ0 whole entry, looked up): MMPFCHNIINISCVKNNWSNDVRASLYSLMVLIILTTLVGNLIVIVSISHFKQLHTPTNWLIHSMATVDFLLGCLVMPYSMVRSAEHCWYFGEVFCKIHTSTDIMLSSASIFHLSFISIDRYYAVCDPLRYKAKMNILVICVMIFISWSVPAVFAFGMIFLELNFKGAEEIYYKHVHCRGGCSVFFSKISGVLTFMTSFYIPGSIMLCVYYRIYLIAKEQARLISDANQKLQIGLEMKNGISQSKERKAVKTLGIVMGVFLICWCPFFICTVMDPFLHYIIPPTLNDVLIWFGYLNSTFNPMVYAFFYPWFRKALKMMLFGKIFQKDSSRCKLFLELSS
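Signal – calcium-sensitive Fluo-8 signal, excitation 470-495, emission 515-575 nm · System – RD-HGA16 (CHO) cells co-expressing Gα16 and hTAAR1 · Incubation – 17-24 h seeding, 75 min 37 °C dye, 30 min RT · Compound dosing – 3 µM single concentration · Repeats – no replicates (n 1)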
TAAR1 antag: antagonists of human TAAR1; Q96RJ0; CHO RD-HGA16 TAAR1, Fluo-8 calcium fluorescence, antagonist; 1.5% of 360,000 active; inhibition, % at 3 µM; AID 624466;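 active means inhibition above a per-plate cutoff, the mean inhibition of test compounds on that plate plus 3 SD, cut at about 49% in these data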;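 further: 0% = DMSO plus EC80 beta-PEA response and 100% = DMSO alone without agonist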
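Assay system: RD-HGA16 CHO cells with stable hTAAR1 and Gα16 / Reagent: EC80 β-phenethylamine stimulus / Doses: 3 µM, single point / Timing: dye loading 75 min at 37 °C, then 30 min room temperature / Measured by: Fluo-8 intracellular calcium dye fluorescence, real-time kinetic reads / Controls: vehicle wells and EC80 agonist wells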
Starred values were filed as active, the others as inactive; · = no result shown.

SMILES	MC4R antag cAMP	HTR2A ag	Beta2AR agonist	MC4R ag barr	TAAR1 agonist	TAAR1 antag
O=[N+]([O-])c1cccc(COc2cccc(CN3CCCCC3)c2)c1	-3.2	-3.9	-2.7	-2.0	0.5	-6.7
COc1cccc(C(=O)COC(=O)c2ccc(NC(=O)c3ccccc3)cc2)c1	-0.2	-1.1	-1.9	8.7*	18.2	23.7
Cc1cccc2sc(N(CCCN(C)C)C(=O)c3ccc(S(=O)(=O)N4CCc5ccccc5C4)cc3)nc12	5.5	-7.2	46.0*	1.0	39.0*	32.7
CC(=O)c1c(C)[nH]c(C(=O)OCC(=O)Nc2cccc(S(=O)(=O)N3CCCC3)c2)c1C	11.2	2.3	8.9	-0.6	14.5	49.6*
C/C=C(/C)C(=O)OC1c2c(ccc3ccc(=O)oc23)OC(C)(C)C1OC(C)=O (configuration not stated)	0.5	-4.2	3.0	-1.6	45.6*	48.3
CCCOc1ccc(/C=N/NC(=O)CN2CCCCC2)cc1OCC	-8.2	-1.7	-6.4	-0.4	0.2	-27.9
Cc1ccc(Cn2nc(C)c(NC(=O)c3cc(-c4ccco4)on3)c2C)cc1	2.5	-0.6	5.7	-1.3	·	·
COC(=O)[C@@]12C[C@@H](CC(=O)N3CCSCC3)C(=O)N(Cc3ccco3)C1=CCC(C)(C)C2	·	8.6	·	·	-0.9	-24.2
COc1ccc(C(=O)N/C(=C\c2ccco2)C(=O)OCc2ccco2)cc1	-6.1	1.0	-1.5	-1.6	-1.0	-28.4
COc1cccc(OCc2cc(C(=O)N(C)Cc3nc4ccccc4[nH]3)no2)c1	2.2	-1.0	-1.7	0.2	3.1	7.7
COc1ccc(-c2cc(C(=O)Nc3cc(S(=O)(=O)N4CCOCC4)ccc3N3CCOCC3)c3ccccc3n2)cc1	11.0	5.0	7.3	-3.6	21.3	54.5*
CC(C)(C)c1ccc(C(=O)N2CCC(=O)N(C(CO)Cc3ccccc3)CC2)cc1 (configuration not stated)	8.5	-12.6	-0.7	-1.3	46.3*	35.4
COc1ccc(C2=NOC(C(=O)Nc3cccnc3)C2)cc1 (configuration not stated)	-3.5	2.0	-3.2	-0.6	4.1	-2.2
Cc1cccc(-n2c(Cc3cc(=O)[nH]c(=O)[nH]3)nnc2SCC(=O)N2CCc3ccccc32)c1	0.2	1.6	-2.9	-0.4	2.2	-22.4
CCC(C)(C)n1nnnc1C(c1cc2ccc(OC)cc2[nH]c1=O)N1CCc2ccccc2C1 (configuration not stated)	2.1	-5.2	6.5	-1.7	74.7*	3.0
Cc1c2cc(O)c(=O)cc-2oc2cc(O)c(O)cc12	-6.8	3.5	-172.7	-1.3	204.5*	28.9
COc1ccc(OCC(=O)Nc2cc(-c3nn4c(C)nnc4s3)ccc2C)cc1	0.6	-0.2	69.8*	0.2	0.9	-14.0
C=CC[C@@H](CC(=O)N[C@@H](CO)Cc1ccccc1)C(=O)N[C@@H](COC(=O)[C@H](CC=C)CC(=O)OC(C)(C)C)Cc1c[nH]c2ccccc12	15.2	7.0	-8.0	5.2	6.2	26.5
COc1c(O)cc2oc(-c3ccc(O)cc3)cc(=O)c2c1O	-19.6	-12.2	-0.8	-0.9	7.7	8.0
COc1cc(CCCN2CCNC[C@@H]2c2ccccc2)cc(OC)c1OC	5.6	4.9	-0.7	0.2	2.4	7.9
O=C(NCCOC(=O)c1ccccc1)c1ccccc1	1.8	0.2	-1.6	0.1	0.7	-7.3
O=C(O)c1ccc(N/N=C/c2cc(Br)cs2)cc1	6.5	-1.9	10.1	-0.7	38.5*	7.3
Cc1cc(Br)cn2c(Cc3ccccc3C(F)(F)F)c(-c3cccc(Cl)c3)nc12	·	·	·	·	0.4	-27.1
Cc1ccc(C(=O)COc2nc(C)cc(C)c2C#N)cc1	1.8	5.7	9.7	4.1	8.9	-14.7
CC1=C(C(=O)OCC(Cl)(Cl)Cl)N2C(=O)C(NC(=O)Cc3ccccc3)C2SC1 (configuration not stated)	5.1	4.8	4.6	-1.0	25.2	61.1*
SMILES	MC4R antag cAMP	HTR2A ag	Beta2AR agonist	MC4R ag barr	TAAR1 agonist	TAAR1 antag
CC1Sc2ccc(S(=O)(=O)N3CCC(C(=O)NCC(C)c4ccccc4)CC3)cc2NC1=O (configuration not stated)	2.8	-0.6	4.1	-2.2	41.7*	46.5
Cc1cc(C)c2sc(N(CCCN(C)C)C(=O)c3ccc(S(=O)(=O)N4CCCc5ccccc54)cc3)nc2c1	7.5	-11.9	33.3	1.3	27.0	35.6
Cc1oc(-c2ccccc2Cl)nc1CS(=O)CC(=O)NCCc1ccccc1 (configuration not stated)	10.3	1.2	3.3	-2.5	38.2*	-13.6
CCOC(=O)N1CCN(C(c2cc3ccccc3o2)c2nnnn2C(C)(C)C)CC1 (configuration not stated)	·	-1.1	·	·	1.6	-14.3
COc1ccc(Cn2c(O)c(C=Nc3ccc(OC)cc3)c3ccccc3c2=O)cc1	-0.3	3.4	-13.0	-2.6	1.5	-15.4
CCC(NC(=O)c1cc(COc2cc(C)c(Cl)c(C)c2)on1)c1ccncc1 (configuration not stated)	0.1	-4.0	-2.1	3.3	43.3*	35.5
CC(C)(C)NC(=O)COc1ccc(CNCCc2ccccc2)cc1	10.5	-26.0	-9.5	-2.2	4.5	-12.4
O=C(c1ccccc1Cl)N(Cc1ccc(Br)cc1)N1C(=O)CCCC1=O	2.1	2.0	2.8	-0.5	1.3	-0.2
COc1ccc(S(=O)(=O)N2CCOCC2)cc1N=Nc1sc(N)nc1-c1ccccc1	-30.1	3.5	6.3	6.2	11.9	53.7*
COc1ccccc1N(CC(=O)NC1CCCCC1)S(=O)(=O)c1ccccc1	-6.8	2.5	0.0	0.7	2.6	-2.1
O=c1c2ccccc2oc2ccccc12	-7.5	-6.5	·	0.4	-0.5	-10.9
CCCC(NCC(O)COc1ccc(-c2ccccc2)cc1)c1ccccc1 (configuration not stated)	6.5	-4.1	20.6	5.4	40.3*	-6.2
O=C(NCCC1=CCCCC1)c1ccc(-n2cncn2)c([N+](=O)[O-])c1	4.9	1.3	15.3	-2.2	0.3	0.4
O=S(=O)(NC1CCCCC1Oc1ccccc1)c1ccc(Cl)cc1 (configuration not stated)	-0.4	-5.5	-1.6	1.8	3.5	19.5
CC(=O)c1ccc(NC(=O)CSc2ccc(-c3sc(C)nc3C)nn2)cc1	16.3	-3.2	15.6	-1.1	12.6	63.5*
O=C(NCCCN1CCCC1=O)C(=O)NCC1OCCN1S(=O)(=O)c1ccc(Cl)cc1 (configuration not stated)	-0.7	11.7	3.8	-2.2	1.2	-4.5
Cn1c(=O)oc2cc(S(=O)(=O)N3CCN(c4ccc(F)cc4)CC3)ccc21	11.2	-4.1	-78.2	0.6	8.8	10.0
O=C(NCCc1c[nH]c2ccccc12)c1c(Cl)nc2sccn12	-9.9	-7.0	-8.0	3.3	39.2*	23.2
COc1cc(/C=N/NC(=O)NC23CC4CC(CC(C4)C2)C3)ccc1OCC(N)=O	12.6	8.3	9.6	-0.4	27.9	58.1*
COc1cc(NC(=O)CN2C(=O)c3ccccc3S2(=O)=O)cc(OC)c1	9.9	-5.2	14.6	2.9	3.0	-23.9
